# Only a selection was taken, and hits are over-represented in it overall.
# INS promoter act: TRM-6 insulin promoter activation. AID 1296. TRM-6 cells (human fetal islet line), insulin promoter eGFP reporter, imaging; plate-scaled: unstimulated 0, stimulated control 100. activation, % at 2 µM. 130,000 tested, 0.81% active;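 active means activation at 2 µM above a set limit, confirmed on inspection of the cell images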;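 further: share of cells whose green reporter signal exceeds an intensity cutoff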
#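 test system = TRM-6 insulin promoter–eGFP reporter cells | benchmarks = stimulated versus unstimulated wells as plate controls | read-out basis = percent cells above green-intensity threshold, converted to percent activation versus plate controls | detection = fixed-cell fluorescence microscopy, eGFP plus Hoechst | incubation = tamoxifen pre-incubation 15 h overnight, then compound exposure 48 h at 37 °C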
# Hits are given with their value; i = inactive.
SMILES,INS promoter act
COc1ccc2c(c1)c(=O)c(C(=O)c1ccccc1)cn2Cc1ccc(C)cc1,i
CCCCC(=O)OCC(=O)Nc1ccc(SC(F)F)cc1,i
O=C(C1CC=CCC1)N1CCN(C(=O)C2CC=CCC2)CC1 (centres undefined),i
CN(C)C=Nc1nonc1-c1ncn[nH]1,i
COc1ccc(OCC(=O)N2N=C(C(F)F)CC2(O)C(F)F)cc1 (centres undefined),i
O=C(CSc1nc2ccccc2c(=O)n1-c1ccccc1Cl)Nc1cccc(S(=O)(=O)N2CCOCC2)c1,i
COC(=O)C(Cc1cnc(Cl)s1)(C(=O)OC)c1ccc([N+](=O)[O-])cc1,536
Cc1cc([N+](=O)[O-])c2c(c1C)C1C=CCC1C(c1ccccn1)N2 (centres undefined),i
Cc1nnc(N2CCN(C)CC2)c2nn(-c3ccc(Cl)cc3)c(C)c12,i
CCn1c(NC)cc(=O)n(C)c1=O,i
O=C(CCCCCNC(=O)c1ccccc1)C[N+](=O)[O-],i
Cc1cc(=O)oc2cc(Oc3ccc([N+](=O)[O-])cc3[N+](=O)[O-])ccc12,i
CC(C)(C)NC(=O)C(c1ccccn1)N(C(=O)C1CSC(=O)C1)c1ccccc1F (centres undefined),i
COc1cc(/C=N/Nc2ccc(Cl)cc2)ccc1OC(=O)c1cccs1,i
CC(=O)Nc1nc2ccccc2n1CCN1CCOCC1,i
Cc1cc(N2CCC(C)CC2)nc(NCc2ccccc2)n1,i
O=C(COc1ccc(S(=O)(=O)NC2CCCCC2)cc1Cl)NCc1ccc2c(c1)OCO2,100
COc1ccc(S(=O)(=O)N(C)CC(=O)Nc2ccc(C(F)(F)F)cc2)cc1Cl,i
Cc1ccc(Nc2nc(Oc3ccc(=O)[nH]n3)nc(N(C)C)n2)cc1,i
O=C(O)CC(SCc1ccc(C(=O)O)o1)C(=O)O (centres undefined),76
CC(=O)Nc1ccc(NC(=O)CSc2nc(C)nc3sc(C)c(C)c23)cc1,i
C[N+]1(CC(=O)Nc2ccc(F)cc2)CCN(C(=O)c2ccco2)CC1,i
O=c1c2c(-c3ccc([N+](=O)[O-])cc3)csc2nc2n1CCC2,481
C/C=C/C(=O)N1c2ccccc2C(C)=CC1(C)C,i
Cc1ccc2nc(/C(C#N)=C\c3ccc(N4CCOCC4)o3)[nH]c2c1,455.6
SMILES,INS promoter act
COc1ccc(N/N=C(C)/C(=N/O)C(=O)Nc2ccccc2)cc1,i
CCOc1ccc(CN2C(=O)c3ccccc3C2C(=O)NCc2cccnc2)cc1 (centres undefined),i
COc1cccc(C(=O)Nc2cccc(C(=O)NCC(C)C)c2)c1,i
COc1ccccc1/C=N/NC(=O)c1ccc(Br)cc1,i
CCn1c(CC(=O)Nc2ccc(C)cc2)nnc1SCC(=O)N1CCN(c2ccccc2)CC1,i
Cc1nnc(NC(=O)c2cccc(NC(=O)C(C)C)c2)s1,i
CCCC(=O)NC(c1ccco1)c1cc([N+](=O)[O-])c2cccnc2c1O (centres undefined),i
Cc1cc(N2CCC(N(C)C3CCCC3)CC2)nc2cc(O)ccc12,i
CS(=O)(=O)N1CCC(C(=O)N2CCN(Cc3ccccc3)CC2)CC1,438
O=S(=O)(NCc1cccnc1)c1ccc(Cl)c(Cl)c1,i
O=C(CCCN1C(=O)c2ccccc2C1=O)NC1=NCCS1,i
N#CC1=C(N)Oc2n[nH]c(-c3cccs3)c2C1c1ccsc1 (centres undefined),i
COc1cc(OC)c(NC(=O)CCNS(=O)(=O)c2ccc3c(c2)oc(=O)n3C)cc1Cl,i
CNc1nc(Oc2ccc(C(=O)OC)cc2)nc(SC)n1,494
CN(C)c1nc(Nc2ccccc2)nc(Oc2ccc(=O)[nH]n2)n1,i
Nc1nc2nc(-c3ccc(OCc4ccccc4)cc3)cc(C(F)(F)F)n2n1,i
CCN(CC)c1ccc2c(c1)oc(=O)c1c(Cl)cc(=O)oc12,i
O=C(Nc1ccccc1C(=O)NCC1CCCO1)c1ccc(Cl)cc1Cl (centres undefined),i
CCN(CC)S(=O)(=O)c1cccc(NC(=O)COC(=O)CCC(=O)c2ccc(F)cc2)c1,i
O=C(Nc1cccnc1)c1cn(-c2ccccc2)nc1-c1cccs1,i
Cc1cccc(N(NC(=O)C(C)(C)O)C(=O)c2ccccc2)c1,i
Cc1cccn2c(=O)c(C=NCCO)c(NCc3ccco3)nc12,i
Cc1cc(NC(=O)c2c(F)cccc2F)n(-c2nc3ccccc3[nH]2)n1,i
Cc1ccc(/C=N/NC(=O)CCn2nc(C)cc2C)c(C)c1,i
Cc1sc(NC(=O)CN2CCOCC2)c(C(=O)c2ccccc2)c1C,75.0
CCCn1c(=O)n(C)c(=O)c2c(SCC(=O)NCc3ccco3)nc(C3CC3)nc21,i
CC(OC(=O)CCc1nc2ccccc2[nH]c1=O)c1ccccc1 (centres undefined),471
CCCc1c2ccccc2nc2ccccc12,i
C[N+]1(C2CCC3CCCC2C3O)CCCC1 (centres undefined),i
Cc1ccc(-c2nnc(SCC(=O)NC3CCS(=O)(=O)C3)nc2-c2ccc(C)cc2)cc1 (centres undefined),i

# Assay outcomes deposited in PubChem by Columbia University Molecular Screening Center.
